Bioassay records deposited in PubChem BioAssay by several laboratories.
The list is not random: actives were taken first. Their share in the collection is about 0.6%.
Rad51 HR inh: blocks human Rad51 in homologous recombination | Q06609 | hRad51 DNA strand exchange, fluorescence dequenching | inhibition, % at 10 µM | 200,000 tested, 0.085% active | AID 1385;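 active = inhibition above 40% at the single screening dose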;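 also: 0% = DMSO control wells and 100% = blanks with heterologous ssDNA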
Target sequence (Q06609 whole entry, looked up): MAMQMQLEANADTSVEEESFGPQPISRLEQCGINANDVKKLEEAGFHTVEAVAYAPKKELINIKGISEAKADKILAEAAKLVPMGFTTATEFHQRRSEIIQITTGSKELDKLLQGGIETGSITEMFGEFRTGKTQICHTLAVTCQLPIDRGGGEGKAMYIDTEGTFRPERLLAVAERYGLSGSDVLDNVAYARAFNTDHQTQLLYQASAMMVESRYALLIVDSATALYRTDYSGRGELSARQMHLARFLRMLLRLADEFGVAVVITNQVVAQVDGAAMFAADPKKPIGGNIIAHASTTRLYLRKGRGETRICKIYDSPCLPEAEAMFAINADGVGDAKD
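Material: Human Rad51 nucleoprotein filaments preassembled on unlabelled ssDNA | Also added: Labelled 47-mer dsDNA for strand exchange | Dosing: Single dose, 10 µM final compound | Schedule: 30-min compound preincubation and 15-min exchange, both room temperature | Technique: Fluorescence dequenching at 485/520 nm | Measure: Percent inhibition relative to plate controls and blanks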
TNAP act hiacc: activators of human TNAP at high phosphate acceptor concentration; purified TNAP, CDP-star luminescence, 1 M DEA, 30 min; stronger effect = higher value; 0 = EDTA background, 1 = DMSO-only activity; activation factor at 20 µM; 200,000 tested, under 10 active; AID 1136;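 active = activation factor at least 2 at 20 µM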
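Measured by: Luminescent substrate turnover signal | Test system: Human TNAP | Input: TNAP 1/800 final | Dosing: 20 µM single point | Schedule: 30 min, room temperature | Controls: EDTA wells as negative control, DMSO wells as positive control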
TNAP inh no acc: TNAP (human) inhibition, acceptor-free conditions. P05186. 200,000 tested, 0.26% active. purified TNAP, CDP-star luminescence, 30 min. inhibition, % at 20 µM;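 active = tissue-nonspecific alkaline phosphatase inhibition above about 50% at 20 µM in the single-dose screen, limit read from the data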;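 also: 0% = DMSO negative control and 100% = EDTA positive control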
PMI act satM6P: PMI (human) activation, high substrate | P34949 | coupled PMI enzyme assay, resazurin fluorescence, 20 min; stronger effect = higher value; 1 = untreated enzyme, 0 = substrate-free blank | activation factor at 20 µM | 190,000 tested, 0.34% active | AID 1216;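 active = activation factor of 2 or more at 20 µM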
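Test system: Human PMI in coupled enzyme assay | Input: 15 ng/mL PMI | Medium: HEPES-buffered pH 7.4 with magnesium and detergent | Compound: One concentration, 20 µM, in 1% DMSO | Incubation: Enzyme reaction with compound 20 min at room temperature | Detection: Diaphorase-driven resazurin-to-resorufin fluorescence, excitation 544, emission 590 nm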
TNAP inh hiacc: blocks human TNAP under high phosphate acceptor concentration; inhibition, % at 20 µM; purified TNAP, CDP-star luminescence, 1 M DEA; 200,000 tested, 0.03% active; P05186;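 active = over 50% inhibition of tissue-nonspecific alkaline phosphatase at 20 µM in the single-dose screen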;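 also: plate controls were DMSO wells for no effect and EDTA-quenched wells as full inhibition for full effect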
PMI activator: increases human mannose-6-phosphate isomerase activity; P34949; AID 1214; activation factor at 20 µM; purified human PMI, coupled resazurin fluorescence, 20 min; stronger effect = higher value; 1 = vehicle control, 0 substrate-free wells; 190,000 tested, 0.005% active;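 active = activation factor of 2 or more at 20 µM, relative to plate controls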
The depositor's hits bear a star; nt = no result given.

SMILES	Rad51 HR inh	TNAP act hiacc	TNAP inh no acc	PMI act satM6P	TNAP inh hiacc	PMI activator
Nc1c(-c2ccccc2)n[nH]c1-c1ccccc1	5	1	89*	1.1	-2	1
Cc1cc(C(=O)Nc2cccnc2)cs1	77*	1	-10	0.9	-2	0.9
COc1ccc(S(=O)(=O)Nc2ccc(O)c(Sc3ncn[nH]3)c2)cc1	-4	0.9	79*	0.9	5	0.9
C/C(=N\NC=O)c1ccncc1	nt	1	-8	1	-2	1.1
O=C(CCN1C(=O)C2C3C=CC(C3)C2C1=O)NCCN1CCCc2ccccc21 (stereo not drawn)	-8	1	1	2.1*	0	1.5
CCn1nnnc1-c1ccc(OC)c(S(=O)(=O)Nc2ccc(C(=O)OC)cc2)c1	-3	1	-1	1	-3	1
COc1ccc2[nH]c3c(=S)nc[nH]c3c2c1	6	1	-2	2.6*	-4	1.8
COc1ccc(C2c3c(oc4ccccc4c3=O)C(=O)N2Cc2ccncc2)cc1 (stereo not drawn)	7	1	3	1	-2	1.2
CC(C)OC(=O)c1c(NC(=O)CCC(=O)O)sc2c1CCCCC2	nt	1	-6	1	-1	0.9
COc1cc(/C=C2/CCC/C(=C\c3cc(O)c(OC)c(Cl)c3)C2=O)cc(Cl)c1O	-17	0.5	52*	0.6	53*	0.9
N#CCC(=O)Nc1ccc(C(=O)OCC(=O)Nc2ccccc2Sc2ccccc2)cc1	-13	1	-6	0.8	-2	0.8
CCOC(=O)/C(=N\Nc1ccccc1Cl)N1CCN(C)CC1	4	1	-20	0.9	0	0.9
CCCc1c(C)nc2ccccc2c1SCCC#N	5	1.1	0	2.3*	-5	1.6
N#C/C(=N/Nc1ccc(OC(F)(F)F)cc1)C(N)=S	0	nt	nt	nt	nt	nt
COc1ccc(C2C(=O)c3ccccc3C2=O)cc1	-9	1	-3	1.2	-3	1.2
CCOc1ccc(N=C2NC(=O)C(CC(=O)O)S2)cc1 (stereo not drawn)	1	1	42	1	0	1
COCCNC(=S)NCCCNc1nc2cc3c(cc2cc1C#N)OCO3	6	1.1	-24	1.6	-9	1.2
CCOC(=O)c1sc(NC(C)=O)nc1C	-2	1	-8	1.1	-2	1
CCOC(=O)COn1c(-c2cccc(Cl)c2)nc2ccc([N+](=O)[O-])cc21	4	1	-7	2.1*	-1	1.4
O=S(=O)(Nc1ccc(O)c(CN2CCCCC2)c1)c1ccccc1	57*	1.1	-13	1	-6	1.1
COc1ccc(C2C(=O)c3ccccc3C2=O)c(OC)c1	100*	1.1	-9	0.8	-9	1
CN(C(=O)COC(=O)c1cccc(NS(=O)(=O)c2ccc(F)c(F)c2)c1)C1CCS(=O)(=O)C1 (stereo not drawn)	-104	1	-8	1	1	1.1
Cc1c(NC(=O)c2nn3c(c2Br)NC(c2ccccc2)CC3C(F)(F)F)c(=O)n(-c2ccccc2)n1C (stereo not drawn)	2	1	-4	1	0	1
Cc1ccc(-c2cc(C(=O)N/N=C/c3cccnc3)n[nH]2)o1	nt	1	71*	1	-1	1.1
Oc1ccc(/C(Cc2ccccn2)=N\Nc2ccccc2)c(O)c1	1	1	-6	2.5*	-1	1.6
SMILES	Rad51 HR inh	TNAP act hiacc	TNAP inh no acc	PMI act satM6P	TNAP inh hiacc	PMI activator
COc1ccc(-c2cc3nnc(-c4ccccc4)nc3s2)cc1	nt	1	-6	2.5*	-2	1.6
COc1ccc(N(C(=O)c2ccco2)S(=O)(=O)c2cc(Cl)c(Cl)cc2Cl)cc1	2	1	-10	0.9	-4	0.9
CCOC(=O)C1(C)/C(=N/Nc2ccccc2Cl)C(=O)C(=O)N1c1ccccc1 (stereo not drawn)	3	0.9	19	2.1*	6	1.6
CCN(CC)CCCN1C=C2C(=O)C(C)(OC(=O)C3CCCC3)C(=O)C(c3ccccc3)=C2C=C1CCCC(=O)OC (stereo not drawn)	-2	nt	nt	nt	nt	nt
CC1CCN(S(=O)(=O)c2cn(C)c(=O)n(C)c2=O)CC1	-1	1	-4	1	-5	1
Cc1sc2nc3ccc(N4CCCC4)nn3c(=O)c2c1C	nt	1	-11	2.2*	1	1.6
Oc1cccc2cc3cccc(O)c3c(O)c12	11	1	-12	2.2*	5	1.8
CC1Cc2ccccc2N1C(=O)CO/N=C/c1ccccc1OC(F)F (stereo not drawn)	2	1	-6	0.9	-2	0.9
COc1ccc(S(=O)(=O)N2CCC(NC(=O)C(Cc3cccc(OC)c3OC)NC(C)=O)CC2)cc1 (stereo not drawn)	-10	1	-9	nt	-2	nt
COc1cc(/C(C)=N/Nc2ccc(C(=O)O)cc2)cc(OC)c1OC	4	1	-8	2.1*	-4	1.6
C=CCNc1oc(-c2ccc(OC)cc2)nc1C#N	89*	1	-8	0.9	0	0.9
CC(=O)Nc1cc(-c2ccc(F)cc2)[nH]n1	-2	1	91*	0.9	2	1
COc1cc(/C=N/NC(=O)c2[nH]nc3c2CCc2ccccc2-3)ccc1O	9	1.1	66*	0.8	-5	1
Cn1c(CN2CCCC2)nc2cc(NS(=O)(=O)c3ccccc3)ccc21	0	1	-9	0.9	0	0.9
CCn1c(CSc2nc3ccccc3s2)nnc1SCC(=O)c1ccc(O)c(O)c1	10	0.9	80*	0.7	11	0.7
Cc1ccsc1C1Nc2ccccc2C(=O)N1O (stereo not drawn)	3	1	-4	1.9	-3	1.8
COc1ccc(-n2c(C)cc(C(=O)CN3C(=O)NC4(CCCc5sccc54)C3=O)c2C)cc1 (stereo not drawn)	3	1	-16	0.9	-4	0.8
CCn1c(SCC(=O)c2ccc(O)c(O)c2)nnc1-c1ccccc1OC	17	1	38	1	4	0.9
Cc1cc(C)c(S(=O)(=O)Nc2ccc(O)c(Sc3ncn[nH]3)c2)c(C)c1	nt	1	72*	0.9	1	0.9
N#Cc1cc2cc3c(cc2nc1N1CCOCC1)OCO3	-1	1	-18	2.1*	-4	1.7
C/C(=N/Nc1ccc(F)cc1)c1ccc(Cl)s1	-3	0.9	-4	2.3*	6	1.4
Cn1c(NC(=O)c2cccnc2)nc2ccccc21	0	1	69*	1	1	1
COc1cc(/C=N/NC(=O)c2cc(C34CC5CC(CC(C5)C3)C4)[nH]n2)ccc1O	6	1	54*	0.8	-1	0.8
CCOC(=O)c1ccc(N=NN(C)C)cc1	6	nt	nt	nt	nt	nt
CC1CCC2(CC1)NC(=O)N(CC(=O)c1ccc[nH]1)C2=O (stereo not drawn)	-8	1.1	-13	1.1	-7	0.9
